Reference: ChEMBL document CHEMBL1132304, “Characterization of "mini-nucleotides" as P2X receptor agonists in rat cardiomyocyte cultures. An integrated synthetic, biochemical, and theoretical study” (1999)
Activity calls are given as the source filed them. No cut-off for these calls is given here.

How the values were obtained:
Rattus norvegicus [1] = organism: Rattus norvegicus; assay: In vitro effect on intracellular ca++ elevation was determined in comparison to the ATP at 10 uM on rat cardiomyocytes; Not active; format: functional
Outline: (§1)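 Cultured neonatal rat cardiomyocytes (3-5 days in vitro) on coverglasses were loaded with indo-1, and [Ca²⁺]i was estimated by the 405/495 nm emission ratio method under UV epifluorescence. Ligand was added at 100 µM, with ATP 10 µM as reference. The read-out was [Ca²⁺]i elevation in nM above the 100 nM basal level, from 2-3 experiments.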

Rattus norvegicus [2] = organism: Rattus norvegicus; assay: In vitro effect on intracellular ca++ elevation was determined in comparison to the ATP at 10 uM on rat cardiomyocytes; Ca++ elevation; Not active; format: functional; outline: as §1
Rattus norvegicus [3] = organism: Rattus norvegicus; assay: In vitro effect on intracellular ca++ elevation was determined in comparison to the ATP at 10 uM on rat cardiomyocytes; Ca++ elevation; format: functional; outline: as §1
Rattus norvegicus [4] = organism: Rattus norvegicus; assay: Inhibition of Ca++ elevation was determined in PPADS treated cardiac cells in rat; No inhibition; format: functional, cell-based
Rattus norvegicus [5] = organism: Rattus norvegicus; assay: Compound was evaluated 1 min after drug application on rat cardiomyocytes; format: functional; design: concentration or dose not given beside the values
Outline: (§2)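 Neonatal rat cardiomyocyte cultures (3-5 days in vitro, spontaneously contracting monolayers on collagen/gelatin-coated coverglasses) exposed to ligand at 100 µM. Contraction rate was recorded by video motion detector under phase-contrast microscopy at 37 °C in 95% air/5% CO₂, 1 min after drug application. The read-out was % reduction of heart rate from representative experiments.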

Rattus norvegicus [6] = organism: Rattus norvegicus; assay: Inhibition of Ca++ elevation was determined in CPX treated cardiac cells in rat; Complete inhibition; format: functional, cell-based
Rattus norvegicus [7] = organism: Rattus norvegicus; assay: Inhibition of Ca++ elevation was determined in PPADS treated cardiac cells in rat; Complete inhibition; format: functional, cell-based
Rattus norvegicus [8] = organism: Rattus norvegicus; assay: Inhibition of Ca++ elevation was determined in CPX treated cardiac cells in rat; No inhibition; format: functional, cell-based
Rattus norvegicus [9] = organism: Rattus norvegicus; assay: Inhibition of Ca++ elevation was determined in PPADS treated cardiac cells in rat; format: functional
Outline: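 Neonatal rat cardiomyocyte cultures. Cells were incubated 5 min with 100 µM PPADS (P2-R antagonist) before the agonist was added at 100 µM (ATP at 10 µM). Intracellular Ca²⁺ was measured by the indo-1 405/495 nm emission ratio (Grynkiewicz ratio method). Scored as complete inhibition (+), no inhibition (−), or partial.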

Rattus norvegicus [10] = organism: Rattus norvegicus; assay: In vitro effect on intracellular ca++ elevation was determined in comparison to the ATP at 10 uM on rat cardiomyocytes; Ca++ elevation; Not avtive; format: functional; outline: as §1
Rattus norvegicus [11] = organism: Rattus norvegicus; assay: Compound was evaluated 1 min after drug application on rat cardiomyocytes; Not active; format: functional; outline: as §2
Rattus norvegicus [12] = organism: Rattus norvegicus; assay: In vitro effect on intracellular ca++ elevation in comparison to the ATP at 10 uM on rat cardiomyocytes.; format: functional; outline: as §1
Rattus norvegicus [13] = organism: Rattus norvegicus; assay: Inhibition of Ca++ elevation was determined in CPX treated cardiac cells in rat; Complete inhibition; Complete inhibition; format: functional, cell-based

Structure (SMILES) | Ca2+ elevation (Rattus norvegicus [3]) [nM] | Reduction of heart rate (Rattus norvegicus [5]) [%] | inhibition (Rattus norvegicus [7]) | further results
Cn1c(=O)c2c(nc(Sc3ccccc3)n2CCOP(=O)(O)O)n(C)c1=O | – | – | – | Ca2+ elevation (Rattus norvegicus [1]): inactive
Cn1c(=O)c2c(nc(Sc3ccccc3)n2CCOP(=O)(O)OP(=O)(O)OP(=O)(O)O)n(C)c1=O | – | – | – | Ca2+ elevation (Rattus norvegicus [1]): inactive
CCOc1nc2c(c(=O)n(C)c(=O)n2C)n1CCOP(=O)(O)O | – | – | – | Ca2+ elevation (Rattus norvegicus [1]): inactive
Cn1c(=O)c2c(ncn2CCCOP(=O)(O)OP(=O)(O)OP(=O)(O)O)n(C)c1=O | – | – | – | Ca2+ elevation (Rattus norvegicus [2]): inactive
Cn1cnc2c1c(=O)n(CCOP(=O)(O)OP(=O)(O)OP(=O)(O)O)c(=O)n2C.N.N.N.N | 54 | 3 | – | inhibition (Rattus norvegicus [4]): inactive; inhibition (Rattus norvegicus [6]): Total inhibition
Cn1c(=O)c2c(ncn2CCOP(=O)(O)O)n(C)c1=O | 80 | 16 | Total inhibition | inhibition (Rattus norvegicus [6]): Total inhibition
Nc1ncnc2c1ncn2[C@@H]1O[C@H](COP(=O)(O)OP(=O)(O)OP(=O)(O)O)[C@@H](O)[C@H]1O [ADENOSINE TRIPHOSPHATE] | – | – | – | inhibition (Rattus norvegicus [8]): inactive; Inhibition (Rattus norvegicus [9]): 60%
Cn1c(=O)c2c(ncn2CCCOP(=O)(O)O)n(C)c1=O | – | – | – | Ca2+ elevation (Rattus norvegicus [10]): inactive
Cn1c(Sc2ccccc2)nc2c1c(=O)n(CCOP(=O)(O)O)c(=O)n2C | – | – | – | Ca2+ elevation (Rattus norvegicus [1]): inactive
Cn1c(Br)nc2c1c(=O)n(CCOP(=O)(O)O)c(=O)n2C | 80 | – | Total inhibition | NA (Rattus norvegicus [11]): inactive; inhibition (Rattus norvegicus [8]): inactive
Cn1c(=O)c2c(ncn2CCOP(=O)(O)OP(=O)(O)OP(=O)(O)O)n(C)c1=O | – | 64 | Total inhibition | inhibition (Rattus norvegicus [8]): inactive; Ca2+ elevation (Rattus norvegicus [12]): 87 nM
Cn1c(=O)c2c(nc(Cl)n2CCOP(=O)(O)O)n(C)c1=O | 49 | 95 | – | inhibition (Rattus norvegicus [8]): inactive
Cn1cnc2c1c(=O)n(CCCOP(=O)(O)OP(=O)(O)OP(=O)(O)O)c(=O)n2C.N.N.N.N | 60 | – | – | –
Cn1c(Br)nc2c1c(=O)n(CCOP(=O)(O)OP(=O)(O)OP(=O)(O)O)c(=O)n2C | 94 | 50 | Total inhibition | –
Cn1c(=O)c2c(nc(Br)n2CCOP(=O)(O)OP(=O)(O)OP(=O)(O)O)n(C)c1=O | 37 | 32 | – | –
Cn1cnc2c1c(=O)n(CCOP(=O)(O)O)c(=O)n2C.N.N | 61 | 10 | Total inhibition | inhibition (Rattus norvegicus [13]): Total inhibition
Cn1cnc2c1c(=O)n(CCCOP(=O)(O)O)c(=O)n2C | – | – | – | Ca2+ elevation (Rattus norvegicus [10]): inactive
Cn1c(=O)c2c(nc(Br)n2CCOP(=O)(O)O)n(C)c1=O | 54 | 17 | – | –
Cn1c(=O)c2c(nc(Cl)n2CCOP(=O)(O)OP(=O)(O)OP(=O)(O)O)n(C)c1=O | 29 | 28 | Total inhibition | inhibition (Rattus norvegicus [8]): inactive
CCOc1nc2c(c(=O)n(C)c(=O)n2C)n1CCOP(=O)(O)OP(=O)(O)OP(=O)(O)O | – | – | – | Ca2+ elevation (Rattus norvegicus [10]): inactive
